Data set [1] can be described thus: Half life in rat liver microsomes. The format is ADME. In general terms: Microsomes from liver hold many membrane-bound enzymes, among them those of drug oxidation.
Data set [2] in a line: Half life in mouse liver microsomes. In kind it is ADME.
Data set [3] is described as follows: Half life in human liver microsomes. The format is ADME.
Data set [4] addresses T1, Oxysterols receptor LXR-beta (Homo sapiens, UniProt P55055).
T1 sequence (P55055 whole entry): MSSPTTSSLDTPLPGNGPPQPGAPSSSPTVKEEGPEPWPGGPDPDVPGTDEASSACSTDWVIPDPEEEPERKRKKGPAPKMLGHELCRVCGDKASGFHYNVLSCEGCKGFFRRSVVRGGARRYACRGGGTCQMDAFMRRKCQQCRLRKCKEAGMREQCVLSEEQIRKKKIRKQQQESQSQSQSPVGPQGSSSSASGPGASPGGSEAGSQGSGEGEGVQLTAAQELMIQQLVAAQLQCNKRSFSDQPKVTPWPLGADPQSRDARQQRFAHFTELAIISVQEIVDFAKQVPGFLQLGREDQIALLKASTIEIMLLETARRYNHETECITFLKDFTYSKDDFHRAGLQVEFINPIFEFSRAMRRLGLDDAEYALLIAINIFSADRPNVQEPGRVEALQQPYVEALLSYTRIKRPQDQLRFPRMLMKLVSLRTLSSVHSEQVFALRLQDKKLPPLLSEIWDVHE
The data set can be described thus: Binding to human LXRbeta.

Data set [5] has as its target T2, Oxysterols receptor LXR-alpha (Homo sapiens, UniProt Q13133).
T2 sequence (Q13133 whole entry): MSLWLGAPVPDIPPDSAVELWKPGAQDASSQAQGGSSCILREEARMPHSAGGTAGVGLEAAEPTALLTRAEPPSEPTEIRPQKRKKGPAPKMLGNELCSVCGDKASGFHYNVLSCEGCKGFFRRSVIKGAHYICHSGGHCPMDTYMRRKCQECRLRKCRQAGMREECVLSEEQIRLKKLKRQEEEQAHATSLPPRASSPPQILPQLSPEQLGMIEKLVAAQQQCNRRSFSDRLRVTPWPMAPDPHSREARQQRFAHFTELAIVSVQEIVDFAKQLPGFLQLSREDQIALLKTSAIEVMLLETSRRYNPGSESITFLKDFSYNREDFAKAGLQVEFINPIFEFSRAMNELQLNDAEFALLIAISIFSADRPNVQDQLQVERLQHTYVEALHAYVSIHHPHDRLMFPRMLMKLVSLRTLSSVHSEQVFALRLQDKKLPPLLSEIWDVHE
Description: Agonist activity at human LXRalpha coexpressed in African green monkey CV1 cells by Gal4 responsive reporter gene assay. In kind it is cell-based, CV-1. A general note: A reporter such as luciferase makes a cellular process visible.

For data set [6], the target named is T1, Oxysterols receptor LXR-beta. Description: Agonist activity at human LXRbeta coexpressed in African green monkey CV1 cells by Gal4 responsive reporter gene assay. The format is cell-based, CV-1.
Data set [7] deals with T2, Oxysterols receptor LXR-alpha. The data set can be described thus: Binding affinity to human LXRalpha.
For data set [8], the target named is T3, Mineralocorticoid receptor (Homo sapiens, UniProt P08235).
T3 sequence (P08235 whole entry): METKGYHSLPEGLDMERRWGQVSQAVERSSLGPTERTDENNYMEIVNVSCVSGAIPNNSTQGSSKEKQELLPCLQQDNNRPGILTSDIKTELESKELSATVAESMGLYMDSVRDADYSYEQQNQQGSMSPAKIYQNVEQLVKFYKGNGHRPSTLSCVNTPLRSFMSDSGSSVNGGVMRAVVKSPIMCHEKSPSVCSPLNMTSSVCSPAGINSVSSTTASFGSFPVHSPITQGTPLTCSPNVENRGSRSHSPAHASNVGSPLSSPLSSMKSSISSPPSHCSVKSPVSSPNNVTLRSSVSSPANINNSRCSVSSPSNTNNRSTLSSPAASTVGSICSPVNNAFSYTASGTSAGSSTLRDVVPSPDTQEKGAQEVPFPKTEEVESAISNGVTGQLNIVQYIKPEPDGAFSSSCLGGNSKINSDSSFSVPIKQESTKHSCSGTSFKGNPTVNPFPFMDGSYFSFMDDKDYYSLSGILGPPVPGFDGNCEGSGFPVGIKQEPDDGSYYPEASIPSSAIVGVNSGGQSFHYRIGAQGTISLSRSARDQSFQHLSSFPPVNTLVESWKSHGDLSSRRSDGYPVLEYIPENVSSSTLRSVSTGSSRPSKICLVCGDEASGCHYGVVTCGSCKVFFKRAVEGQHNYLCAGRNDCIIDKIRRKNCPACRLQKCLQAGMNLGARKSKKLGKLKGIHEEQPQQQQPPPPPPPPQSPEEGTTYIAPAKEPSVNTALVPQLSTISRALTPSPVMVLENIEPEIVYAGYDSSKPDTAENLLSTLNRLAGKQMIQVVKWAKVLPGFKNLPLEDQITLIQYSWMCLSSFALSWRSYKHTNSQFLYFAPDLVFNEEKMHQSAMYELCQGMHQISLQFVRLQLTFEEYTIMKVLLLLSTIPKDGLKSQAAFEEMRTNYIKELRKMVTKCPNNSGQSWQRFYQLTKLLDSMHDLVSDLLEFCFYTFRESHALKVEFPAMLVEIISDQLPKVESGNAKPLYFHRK
The data set can be described thus: Inhibition of Mineralocorticoid receptor (unknown origin).

In another data set the target is T4, Retinoid X receptor (Homo sapiens, UniProt P28702+P48443+P19793).
T4 sequence (P28702 whole entry): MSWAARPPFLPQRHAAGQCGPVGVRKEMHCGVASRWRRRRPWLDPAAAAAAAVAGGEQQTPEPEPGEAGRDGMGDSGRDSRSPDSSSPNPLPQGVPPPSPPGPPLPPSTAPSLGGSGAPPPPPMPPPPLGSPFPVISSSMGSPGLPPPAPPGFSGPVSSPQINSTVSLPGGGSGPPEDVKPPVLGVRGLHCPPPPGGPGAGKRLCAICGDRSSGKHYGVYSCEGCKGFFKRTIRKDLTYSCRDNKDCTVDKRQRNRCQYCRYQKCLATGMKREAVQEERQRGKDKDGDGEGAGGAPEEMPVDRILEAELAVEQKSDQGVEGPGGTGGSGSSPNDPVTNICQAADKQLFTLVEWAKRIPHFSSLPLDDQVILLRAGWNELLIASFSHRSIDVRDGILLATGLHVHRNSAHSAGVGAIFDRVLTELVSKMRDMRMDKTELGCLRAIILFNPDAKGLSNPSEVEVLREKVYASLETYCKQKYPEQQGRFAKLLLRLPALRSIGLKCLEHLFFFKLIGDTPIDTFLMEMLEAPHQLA
T4 sequence (P48443 whole entry): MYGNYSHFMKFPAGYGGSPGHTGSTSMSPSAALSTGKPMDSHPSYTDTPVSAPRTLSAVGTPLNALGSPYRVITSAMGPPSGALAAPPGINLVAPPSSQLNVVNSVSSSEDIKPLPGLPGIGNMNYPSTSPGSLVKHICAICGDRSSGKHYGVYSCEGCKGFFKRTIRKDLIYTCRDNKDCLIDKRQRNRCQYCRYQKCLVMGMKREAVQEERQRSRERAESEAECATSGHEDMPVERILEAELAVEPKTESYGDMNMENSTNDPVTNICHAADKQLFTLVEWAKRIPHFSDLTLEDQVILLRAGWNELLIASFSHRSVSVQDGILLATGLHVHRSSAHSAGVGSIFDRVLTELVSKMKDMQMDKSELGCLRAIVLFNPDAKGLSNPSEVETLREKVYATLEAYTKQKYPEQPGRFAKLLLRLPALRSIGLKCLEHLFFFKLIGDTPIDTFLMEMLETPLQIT
T4 sequence (P19793 whole entry): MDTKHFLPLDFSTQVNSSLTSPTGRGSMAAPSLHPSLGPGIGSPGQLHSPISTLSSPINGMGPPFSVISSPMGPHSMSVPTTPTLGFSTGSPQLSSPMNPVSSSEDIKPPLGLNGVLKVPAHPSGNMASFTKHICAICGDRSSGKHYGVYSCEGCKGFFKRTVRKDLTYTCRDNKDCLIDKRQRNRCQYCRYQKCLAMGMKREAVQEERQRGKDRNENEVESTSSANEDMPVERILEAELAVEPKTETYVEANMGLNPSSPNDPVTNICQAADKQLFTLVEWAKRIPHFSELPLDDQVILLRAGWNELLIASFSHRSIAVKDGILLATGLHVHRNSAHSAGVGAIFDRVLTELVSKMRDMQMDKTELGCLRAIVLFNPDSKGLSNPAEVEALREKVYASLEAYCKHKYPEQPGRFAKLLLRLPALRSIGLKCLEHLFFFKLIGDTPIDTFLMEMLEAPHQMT
The data set can be described thus: Inhibition of RXR (unknown origin). The format is protein assay.

Data set [9] in a line: Half life in cynomolgus monkey liver microsomes. The format is ADME, Macaca fascicularis.
Data set [10] concerns the target T5, Nuclear receptor subfamily 1 group I member 2 (Homo sapiens, UniProt O75469).
T5 sequence (O75469 whole entry): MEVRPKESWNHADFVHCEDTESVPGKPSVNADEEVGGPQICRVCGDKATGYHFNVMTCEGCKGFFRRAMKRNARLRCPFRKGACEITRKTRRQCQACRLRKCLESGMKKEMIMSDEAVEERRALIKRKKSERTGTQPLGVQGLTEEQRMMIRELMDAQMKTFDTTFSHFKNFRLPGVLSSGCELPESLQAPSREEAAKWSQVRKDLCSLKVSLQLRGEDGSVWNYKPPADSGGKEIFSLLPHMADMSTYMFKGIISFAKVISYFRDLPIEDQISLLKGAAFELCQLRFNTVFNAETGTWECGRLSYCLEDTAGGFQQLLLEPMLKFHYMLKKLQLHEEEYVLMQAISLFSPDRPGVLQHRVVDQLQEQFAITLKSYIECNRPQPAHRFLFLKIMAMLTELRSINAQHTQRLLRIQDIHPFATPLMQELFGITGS
Description: Inhibition of PXR (unknown origin).

Data set [11] concerns the target T6, Nuclear receptor ROR-alpha (Homo sapiens, UniProt P35398).
T6 sequence (P35398 whole entry): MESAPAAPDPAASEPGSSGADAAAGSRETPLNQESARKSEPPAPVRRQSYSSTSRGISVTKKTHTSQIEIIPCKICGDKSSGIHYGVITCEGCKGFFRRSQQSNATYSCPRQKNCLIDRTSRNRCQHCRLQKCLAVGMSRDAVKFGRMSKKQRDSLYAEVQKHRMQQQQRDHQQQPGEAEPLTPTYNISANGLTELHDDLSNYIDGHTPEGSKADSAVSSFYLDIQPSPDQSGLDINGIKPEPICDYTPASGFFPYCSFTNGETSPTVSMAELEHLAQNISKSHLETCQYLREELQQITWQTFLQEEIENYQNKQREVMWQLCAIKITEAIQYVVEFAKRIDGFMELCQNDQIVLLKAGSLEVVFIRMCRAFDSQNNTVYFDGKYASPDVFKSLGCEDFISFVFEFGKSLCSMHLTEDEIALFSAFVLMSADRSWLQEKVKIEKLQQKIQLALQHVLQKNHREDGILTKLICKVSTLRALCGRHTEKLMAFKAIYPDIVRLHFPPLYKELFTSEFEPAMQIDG
Description: Inhibition of RORalpha receptor (unknown origin).

The target in data set [12] is T1, Oxysterols receptor LXR-beta. Description: Agonist activity at human LXRbeta ligand binding domain(155 to 460 residues) transfected in HEK293 cells after 16 hrs by Gal4-luciferase reporter gene assay. In kind it is cell-based.
The target in data set [13] is T2, Oxysterols receptor LXR-alpha. Description: Agonist activity at human LXRalpha ligand binding domain(167 to 447 residues) transfected in HEK293 cells after 16 hrs by Gal4-luciferase reporter gene assay. The format is cell-based.
The target is the same in data set [14]. Description: Agonist activity at human LXRalpha by Gal4 assay. In a few lines: (§1)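 Cells were co-transfected with pG5-luc reporter and a Gal4 fusion of the ligand-binding domain (pGal4-LXRα LBD for α, pGal4-LXRβ LBD for β). Twenty hours after transfection, cells were treated with compound for 16 h. Agonist activity was read as luciferase signal and EC50 derived. Values are the average of at least two independent determinations.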

Data set [15] addresses T1, Oxysterols receptor LXR-beta. Description: Agonist activity at human LXRbeta by Gal4 assay. In a few lines:
as §1

The structures appear in SMILES notation.

The term half-life denotes the time in which the quantity being followed falls by half. Regarding `CC(C)[C@@H]1CN(c2cccc(S(C)(=O)=O)c2)CCN1c1nccc(C(F)(F)F)n1`, the half-life in data set [1] was determined as 11 min; in [2] it was 8 min.

As to `CC(C)[C@@H]1CN(c2ccc(F)c(S(C)(=O)=O)c2)CCN1c1ncc(C(C)(C)O)c(C(F)(F)F)n1`, the half-life in data set [1] was 51 min; in [3], 56 min; in [2] it was 72 min.

For the compound `CC(C)[C@@H]1CN(c2ccc(F)c(S(C)(=O)=O)c2)CCN1c1ncc(Cl)c(C(F)(F)F)n1`, the half-life in [1] worked out at 42 min; in [3], 19 min.

One may read the EC50 as the concentration needed to bring the measured effect to its halfway point. Consider `C[C@H](CC[C@@H]1OC1(C)C)[C@H]1CC[C@H]2[C@@H]3CC=C4C[C@@H](O)CC[C@]4(C)[C@H]3CC[C@]12C` [24(S),25-EPOXYCHOLESTEROL], for which the EC50 in data set [4] was greater than 20000 nM; in data set [5], 117 nM; in [6], 168 nM; in data set [7], greater than 20000 nM.

The IC50 is the concentration that inhibits the measured activity by half. As for `CC(C)[C@@H]1CN(c2ccc(CO)c(S(C)(=O)=O)c2)CCN1c1ncc(CO)c(C(F)(F)F)n1`, the half-life in data set [1] came out at 70 min; in data set [3], 43 min; in data set [9] it was 10 min; in data set [2] it was 40 min. The IC50 (in data set [8]; on Retinoid X receptor; in data set [10]; in data set [11]) was greater than 10 µM in each case.

Consider `FC(F)(F)c1ccc(CN2CCN(c3ccccc3)CC2c2ccccc2)cn1` (stereo unspecified), for which the EC50 in data set [12] and in data set [13] was greater than 20 µM throughout.

`CC(C)[C@H]1CN(c2ccc(CO)c(S(C)(=O)=O)c2)CCN1c1ncc(CO)c(C(F)(F)F)n1` displayed a half-life in data set [1] of 25 min.

`CC(C)[C@@H]1CN(c2ccc(F)c(S(C)(=O)=O)c2)CCN1c1nccc(C(F)(F)F)n1`: the half-life in data set [1] was determined as 5 min; in data set [2] it was 11 min.

`O=C(O)Cc1cccc(OCCCN(Cc2cccc(C(F)(F)F)c2Cl)CC(c2ccccc2)c2ccccc2)c1`: the half-maximal effective concentration (EC50) in data set [14] was 1130 nM; in data set [4] it was 5 nM; in [15], 390 nM; in data set [7], 22 nM.

Consider `CC(C)[C@@H]1CN(c2ccc(F)c(S(C)(=O)=O)c2)CCN1c1ncc(CO)c(C(F)(F)F)n1`, for which the results for the half-life in [1], in data set [3] and in data set [2] were 36 min, 22 min and 38 min, respectively.

(Values after ChEMBL document CHEMBL3813625, “Discovery of a Novel, Orally Efficacious Liver X Receptor (LXR) β Agonist” (J Med Chem, 2016).)
